Results taken from ChEMBL document CHEMBL3414425, “Synthesis and biological evaluation of new imidazo[2,1-b][1,3,4]thiadiazole-benzimidazole derivatives” (Eur J Med Chem, 2015).
In brackets after ≈: the same amount, converted by molar mass. Activity calls are given as the source filed them. The rule behind the calls is not given here.

How the values were obtained:
Escherichia coli [1] = test: Antibacterial activity against Escherichia coli at 0.5 mg/ml incubated for 18 hrs by well plate technique; format: functional; conditions: for zone of inhibition at 500 µg/mL: read-out: DIZ
Method in brief: (§1)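 Bacteria kept on nutrient agar at 37 °C, grown statically in nutrient broth (start ~10-100 cfu/mL) at 37 °C for 18-24 h. Suspensions diluted in saline and spread on nutrient agar, then wells cut with a cork borer. Compound in DMSO at 1 or 0.5 mg/mL added to wells, 37 °C, 18 h. Inhibition zone diameter measured minus DMSO value; triplicate; streptomycin standard.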

Escherichia coli [2] = test: Antibacterial activity against Escherichia coli at 1 mg/ml incubated for 18 hrs by well plate technique; format: functional; conditions: for zone of inhibition at 1000 µg/mL: read-out: DIZ; method in brief: as §1
[3] = system: Chrysosporium keratinophilum; test: Antifungal activity against Chrysosporium keratinophilum at 1 mg/ml incubated for 3 days; format: functional; conditions: for zone of inhibition at 1000 µg/mL: 72 h, read-out: IZ
Method in brief: (§2)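 Well plate method on potato dextrose agar. Fungal stock suspended in distilled water with Tween 80 and swabbed over plates. Samples in DMSO at 1 and 0.5 mg/mL added to wells, incubated 25 °C for 3 days, then scored for inhibition zones; fluconazole standard.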

Aspergillus flavus [4] = test: Antifungal activity against Aspergillus flavus at 0.5 mg/ml incubated for 3 days; format: functional; conditions: for zone of inhibition at 500 µg/mL: 72 h, read-out: IZ; method in brief: as §2
Pseudomonas aeruginosa [5] = test: Antibacterial activity against Pseudomonas aeruginosa at 0.5 mg/ml incubated for 18 hrs by well plate technique; format: functional; conditions: for zone of inhibition at 500 µg/mL: read-out: DIZ; method in brief: as §1
Salmonella typhi [6] = test: Antibacterial activity against Salmonella typhi at 1 mg/ml incubated for 18 hrs by well plate technique; format: functional; conditions: for diameter of the inhibition zone (DIZ): Salmonella enterica subsp. enterica serovar Typhi; for zone of inhibition at 1000 µg/mL: Salmonella enterica, read-out: DIZ
Method in brief: (§3)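 Well diffusion on nutrient agar; strains kept on nutrient agar at 37 °C, grown statically in nutrient broth 18-24 h at 37 °C, diluted in saline, 0.1 ml spread per plate. Compounds in DMSO at 1 and 0.5 mg/mL added to cork-bored wells; 18 h at 37 °C. Inhibition zone diameter measured, DMSO value subtracted; triplicate; streptomycin reference.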

Staphylococcus aureus [7] = test: Antibacterial activity against Staphylococcus aureus at 1 mg/ml incubated for 18 hrs by well plate technique; format: functional; conditions: for zone of inhibition at 1000 µg/mL: read-out: DIZ; method in brief: as §1
Staphylococcus aureus [8] = test: Antibacterial activity against Staphylococcus aureus at 0.5 mg/ml incubated for 18 hrs by well plate technique; format: functional; conditions: for zone of inhibition at 500 µg/mL: read-out: DIZ; method in brief: as §1
Candida albicans [9] = test: Antifungal activity against Candida albicans at 0.5 mg/ml incubated for 3 days; format: functional; conditions: for zone of inhibition at 500 µg/mL: 72 h, read-out: IZ; method in brief: as §2
Pseudomonas aeruginosa [10] = test: Antibacterial activity against Pseudomonas aeruginosa at 1 mg/ml incubated for 18 hrs by well plate technique; format: functional; conditions: for zone of inhibition at 1000 µg/mL: read-out: DIZ; method in brief: as §1
[11] = system: Chrysosporium keratinophilum; test: Antifungal activity against Chrysosporium keratinophilum at 0.5 mg/ml incubated for 3 days; format: functional; conditions: for zone of inhibition at 500 µg/mL: 72 h, read-out: IZ; method in brief: as §2
[12] = system: Mycobacterium tuberculosis; test: Antitubercular activity against Mycobacterium tuberculosis H37Rv ATCC 27294/XDR-TB incubated for 28 days by agar dilution method; format: functional; conditions: 672 h
Method in brief: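 Agar dilution: two-fold dilutions in Middlebrook 7H11 agar with OADC. Inoculum from fresh 7H11/OADC slants adjusted to 1 mg/mL wet weight in 0.05% Tween 80 saline, diluted 10^-2 (~10⁷ cfu/mL); 5 µL spotted per tube. Incubated 37 °C; MIC, lowest concentration fully inhibiting growth, read after 28 days, in triplicate.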

[13] = Antioxidant activity assessed as DPPH radical scavenging activity incubated for 10 mins by UV-visible spectrometry; format: physicochemical
Method in brief: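 DPPH free-radical scavenging; absorbance read at 517 nm against a methanol blank. % scavenging = (A control − A sample)/A control × 100.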

Candida albicans [14] = test: Antifungal activity against Candida albicans at 1 mg/ml incubated for 3 days; format: functional; conditions: for zone of inhibition at 1000 µg/mL: 72 h, read-out: IZ; method in brief: as §2
Aspergillus flavus [15] = test: Antifungal activity against Aspergillus flavus at 1 mg/ml incubated for 3 days; format: functional; conditions: for zone of inhibition at 1000 µg/mL: 72 h, read-out: IZ; method in brief: as §2
Salmonella typhi [16] = test: Antibacterial activity against Salmonella typhi at 0.5 mg/ml incubated for 18 hrs by well plate technique; format: functional; conditions: for diameter of the inhibition zone (DIZ): Salmonella enterica subsp. enterica serovar Typhi; for zone of inhibition at 500 µg/mL: Salmonella enterica, read-out: DIZ; method in brief: as §3
[17] = Cytotoxicity against African green monkey Vero cells assessed as growth inhibition at 62.5 ug/ml after 72 hrs by MTT assay; format: cell-based; conditions: chlorocebus sabaeus, read-out: GI
Method in brief: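 Vero cells grown in MEM + 10% FBS at 37 °C, 5% CO2. Seeded ~10,000 cells/well, 24 h to a partial monolayer. Compounds in DMSO diluted in MEM + 2% FBS (1 mg/ml stock, two-fold dilutions) for 72 h. MTT 3 h, formazan dissolved in propanol, A540. % inhibition = 100 − (mean OD test/mean OD control × 100).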

Row | SMILES | inhibition zone (IZ) [3] | inhibition zone (IZ) (Aspergillus flavus [4]) | diameter of the inhibition zone (DIZ) (Salmonella typhi [6]) | MIC [12] [µg/mL] | inhibition (INH) [13] [%] | inhibition at 72 h, 62.5 ug/ml [17] [%] | zone of inhibition at 500 µg/mL (Escherichia coli [1]) [mm] | zone of inhibition at 1000 µg/mL (Escherichia coli [2]) [mm] | zone of inhibition at 1000 µg/mL [3] [mm] | zone of inhibition at 500 µg/mL (Aspergillus flavus [4]) [mm] | zone of inhibition at 500 µg/mL (Pseudomonas aeruginosa [5]) [mm] | zone of inhibition at 1000 µg/mL (Salmonella typhi [6]) [mm] | zone of inhibition at 1000 µg/mL (Staphylococcus aureus [7]) [mm] | zone of inhibition at 500 µg/mL (Staphylococcus aureus [8]) [mm] | zone of inhibition at 500 µg/mL (Candida albicans [9]) [mm] | zone of inhibition at 1000 µg/mL (Pseudomonas aeruginosa [10]) [mm] | zone of inhibition at 500 µg/mL [11] [mm] | zone of inhibition at 1000 µg/mL (Candida albicans [14]) [mm] | zone of inhibition at 1000 µg/mL (Aspergillus flavus [15]) [mm] | zone of inhibition at 500 µg/mL (Salmonella typhi [16]) [mm] | also measured
1 | COc1ccc(-c2nc3sc(C)nn3c2-c2nc3ccccc3[nH]2)cc1 | inactive | inactive | inactive | 6.25 (≈ 17.3 µM) | 21.4 | 7.1 |  |  |  |  |  |  |  |  |  |  |  |  |  |  | diameter of the inhibition zone (DIZ) (Escherichia coli [1]): inactive; diameter of the inhibition zone (DIZ) (Escherichia coli [2]): inactive; diameter of the inhibition zone (DIZ) (Pseudomonas aeruginosa [5]): inactive; diameter of the inhibition zone (DIZ) (Staphylococcus aureus [7]): inactive; diameter of the inhibition zone (DIZ) (Staphylococcus aureus [8]): inactive; inhibition zone (IZ) (Candida albicans [9]): inactive; diameter of the inhibition zone (DIZ) (Pseudomonas aeruginosa [10]): inactive; inhibition zone (IZ) [11]: inactive; inhibition zone (IZ) (Candida albicans [14]): inactive; inhibition zone (IZ) (Aspergillus flavus [15]): inactive; diameter of the inhibition zone (DIZ) (Salmonella typhi [16]): inactive
2 | Cc1nn2c(-c3nc4cc(Cl)ccc4[nH]3)c(-c3ccc(Cl)cc3)nc2s1 |  |  |  | 3.12 (≈ 7.81 µM) | 78.8 | 7.12 | 2 | 4 | 5 | 1 | 1 | 4 | 3 | 2 | 2 | 4 | 3 | 4 | 3 | 2 | 
3 | Cc1ccc(-c2nn3c(-c4nc5cc(Cl)ccc5[nH]4)c(-c4ccc(Cl)cc4)nc3s2)cc1 |  |  | inactive | 3.12 (≈ 6.56 µM) | 65.7 | 7.4 | 2 | 4 | 3 | 2 | 2 |  | 5 | 3 | 4 | 3 | 1 | 6 | 5 |  | diameter of the inhibition zone (DIZ) (Salmonella typhi [16]): inactive
4 | Cc1ccc(-c2nn3c(-c4nc5ccccc5[nH]4)c(-c4ccc(Cl)cc4)nc3s2)cc1 | inactive | inactive |  | 3.12 (≈ 7.07 µM) | 18.8 | 13.3 | 2 | 4 |  |  | 3 | 4 | 3 | 2 |  | 6 |  |  |  | 2 | inhibition zone (IZ) (Candida albicans [9]): inactive; inhibition zone (IZ) [11]: inactive; inhibition zone (IZ) (Candida albicans [14]): inactive; inhibition zone (IZ) (Aspergillus flavus [15]): inactive
5 | Fc1ccc(-c2nc3sc(-c4ccc(Cl)cc4)nn3c2-c2nc3ccccc3[nH]2)cc1 |  |  |  | 3.12 (≈ 7.01 µM) | 21.7 | 10.7 | 3 | 5 | 4 | 2 | 5 | 3 | 7 | 3 | 1 | 8 | 3 | 3 | 4 | 1 | 
6 | Cc1ccc(-c2nc3sc(-c4ccc(Cl)cc4)nn3c2-c2nc3ccccc3[nH]2)cc1 |  |  |  | 3.12 (≈ 7.07 µM) | 45.7 | 12.2 | 3 | 5 | 5 | 3 | 1 | 5 | 4 | 1 | 2 | 4 | 2 | 4 | 5 | 3 | 
7 | Cc1ccc(-c2nn3c(-c4nc5cc([N+](=O)[O-])ccc5[nH]4)c(-c4ccc(F)cc4)nc3s2)cc1 |  |  |  | 6.25 (≈ 13.3 µM) | 22.3 | 10.5 | 2 | 4 | 4 | 2 | 2 | 4 | 4 | 2 | 2 | 3 | 2 | 5 | 5 | 1 | 
8 | Cc1ccc(-c2nc3sc(-c4ccc(Cl)cc4)nn3c2-c2nc3cc([N+](=O)[O-])ccc3[nH]2)cc1 | inactive | inactive | inactive | 6.25 (≈ 12.8 µM) | 26.3 | 8.85 |  |  |  |  |  |  |  |  |  |  |  |  |  |  | diameter of the inhibition zone (DIZ) (Escherichia coli [1]): inactive; diameter of the inhibition zone (DIZ) (Escherichia coli [2]): inactive; diameter of the inhibition zone (DIZ) (Pseudomonas aeruginosa [5]): inactive; diameter of the inhibition zone (DIZ) (Staphylococcus aureus [7]): inactive; diameter of the inhibition zone (DIZ) (Staphylococcus aureus [8]): inactive; inhibition zone (IZ) (Candida albicans [9]): inactive; diameter of the inhibition zone (DIZ) (Pseudomonas aeruginosa [10]): inactive; inhibition zone (IZ) [11]: inactive; inhibition zone (IZ) (Candida albicans [14]): inactive; inhibition zone (IZ) (Aspergillus flavus [15]): inactive; diameter of the inhibition zone (DIZ) (Salmonella typhi [16]): inactive
9 | Cc1nn2c(-c3nc4ccccc4[nH]3)c(-c3ccc(F)cc3)nc2s1 |  |  |  | 6.25 (≈ 17.9 µM) | 19.9 | 10.6 | 3 | 4 | 4 | 2 | 2 | 2 | 2 | 1 | 1 | 3 | 3 | 2 | 3 | 1 | 
10 | COc1ccc(-c2nc3sc(-c4ccc(C)cc4)nn3c2-c2nc3cc(Cl)ccc3[nH]2)cc1 |  |  |  | 3.12 (≈ 6.62 µM) | 31.3 | 8.31 | 2 | 4 | 4 | 2 | 3 | 3 | 6 | 3 | 2 | 7 | 2 | 3 | 3 | 1 | 
